The text below walks through data of ChEMBL document CHEMBL1125214, “Synthesis and adenosine receptor affinity of a series of pyrazolo[3,4-d]pyrimidine analogues of 1-methylisoguanosine” (J Med Chem, 1991).

Series [1] deals with Adenosine A2 receptor (Rattus norvegicus) (UniProt P29276+P30543). As to the kind of experiment: Inhibition of radioligand R[3H]-CGS 21680 binding to adenosine A2 receptors in rat striatal membrane at 20 uM concentration. It is filed as cell membranes. The following applies: Striatum. A digest of the protocol: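 Striata from male Wistar rats (300-400 g) were homogenized in 50 mM Tris-HCl pH 7.4 with 10 mM MgCl2 and pelleted twice at 48000g. Assay: membranes at 100-200 µg/mL, 5 nM [3H]CGS 21680, 90 min at 23 °C. Nonspecific binding defined with 20 µM 2-chloroadenosine. Filtration and counting as in the A1 assay. Compounds tested at 20 µM; result expressed as % inhibition of control binding.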

Series [2] deals with T1, Adenosine receptor A1 (Rattus norvegicus) (UniProt P25099).
T1 sequence (whole entry): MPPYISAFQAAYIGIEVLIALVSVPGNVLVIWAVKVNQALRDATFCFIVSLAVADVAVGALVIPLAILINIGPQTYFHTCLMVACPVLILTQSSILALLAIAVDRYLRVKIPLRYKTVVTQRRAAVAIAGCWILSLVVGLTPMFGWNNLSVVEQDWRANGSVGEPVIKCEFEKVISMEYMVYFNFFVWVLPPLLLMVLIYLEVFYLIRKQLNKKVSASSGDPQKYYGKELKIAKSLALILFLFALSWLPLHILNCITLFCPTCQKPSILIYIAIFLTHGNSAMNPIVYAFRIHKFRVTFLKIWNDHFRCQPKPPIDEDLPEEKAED
As to the kind of experiment: Inhibition of radioligand R[3H]-N6-PIA binding to adenosine A1 receptors in rat whole brain membrane at 20 uM concentration. It is filed as cell membranes. A digest of the protocol:
(§1)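 Rat whole-brain synaptosomal membranes were made by sucrose homogenization and 14500g pelleting. They were pretreated with adenosine deaminase (2 IU/mL, 37 °C, 30 min). Assay: membranes at 100-200 µg/mL, 2 nM R-[3H]N6-PIA, 50 mM Tris-HCl pH 7.4 with 1 mM MgCl2, 60 min at 37 °C. Compounds in DMSO. Nonspecific binding defined with 100 µM R-N6-PIA. GF/B filtration and scintillation counting. […] At least three runs in triplicate.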

The nature of series [3]: Hydrophobicity index measured by retention time on a reverse phase HPLC column. It is filed as ADME.
A further series addresses Adenosine A2 receptor (Rattus norvegicus, UniProt P29276+P30543). As to the kind of experiment: Inhibitory concentration against [3H]CGS 21680 binding to adenosine A2 receptors in rat striatal membrane.
For series [4], the target named is T2, Adenosine receptor A1 (Rattus norvegicus, UniProt P25099).
T2 sequence (P25099 whole entry): T1 sequence (whole entry)
The series can be described thus: Inhibitory concentration against R[3H]-N6-PIA binding to adenosine A1 receptors in rat whole brain membrane. The series is classed as cell membranes. A digest of the protocol: as §1

The target in series [5] is T2, Adenosine receptor A1. As to the kind of experiment: Inhibitory concentration against R[3H]-N6-PIA binding to adenosine A1 receptor in rat whole brain membrane. It is filed as cell membranes. A digest of the protocol:
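Rat whole-brain synaptosomal membranes were made by sucrose homogenization and 14500g pelleting. They were pretreated with adenosine deaminase (2 IU/mL, 37 °C, 30 min). Assay: membranes at 100-200 µg/mL, 2 nM R-[3H]N6-PIA, 50 mM Tris-HCl pH 7.4 with 1 mM MgCl2, 60 min at 37 °C. Compounds in DMSO. Nonspecific binding defined with 100 µM R-N6-PIA. GF/B filtration and scintillation counting. At least three runs in triplicate.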

Series [6] addresses Adenosine receptors; A1 & A2 (Rattus norvegicus) (UniProt P29276+P25099+P30543). As to the kind of experiment: Ratio of IC50 for A2 and A1 receptor binding. It is filed as protein assay.

Each structure is given as a SMILES string. pIC50: −log10 of the molar value. Some results are limits rather than exact numbers.

Turning to `Cn1c(=O)[nH]c2c(cnn2-c2ccc([N+](=O)[O-])cc2)c1=N`, the values for the inhibition in series [1] and in series [2] were 0% and 5%, respectively. The “k'” value in series [3] is reported as more than 36.5.

Regarding `Cn1c(=O)[nH]c2c(cnn2-c2cccc(N)c2)c1=N`, the inhibition in series [1] and in series [2] was 0% throughout. Moreover, the “k'” value in series [3] was 0.7.

With `CCCCn1c(=O)[nH]c2c(cnn2-c2cccc(Cl)c2)c1=N`, the figures for the inhibition in series [1] and in series [2] were 38% and 58%, respectively. For the same molecule, the “k'” value in series [3] is more than 36.5. At Adenosine A2 receptor, the IC50 came to 19.2 µM.

Regarding `Cn1c(=O)[nH]c2c(cnn2-c2ccccc2N)c1=N`, the inhibition in series [1] and in series [2] was 0% in each case. Moreover, in series [3], the “k'” value is on record as 0.8.

Turning to `Cn1c(=O)[nH]c2c(cnn2-c2cccc(Br)c2)c1=N`, the inhibition in series [1] is 1%; in series [2] it was 40%. In addition, the “k'” value in series [3] came to 17.5.

As to `Cn1c(=O)[nH]c2c(cnn2-c2cccc(Cl)c2)c1=N`, the negative logarithm of the IC50 (pIC50) at Adenosine receptor A1 [4] is 4.78. The inhibition in series [1] is 29%; in series [2], 53%. Further, the “k'” value in series [3] is 14.2.

For the molecule `Cn1c(=O)[nH]c2c(cnn2-c2ccccc2F)c1=N`, the inhibition in series [1] was found to be 0%; in series [2], 8%. In series [3], the “k'” value was found to be 1.1.

Regarding `N=c1c2cnn(-c3ccccc3)c2[nH]c(=O)n1-c1ccccc1`, the figures for the inhibition in series [1] and in series [2] were 0% and 25%, respectively. Further, the “k'” value in series [3] is 5.1.

In turn, `CCCn1c(=O)[nH]c2c(cnn2-c2ccccc2)c1=N` gave a negative-log IC50 (pIC50) on Adenosine receptor A1 [5] of 4.29. The inhibition was determined as 7% in series [1] and 52% in series [2]. In addition, the Ratio in series [6] is 1. Further, the “k'” value in series [3] is 7.5. The same molecule showed an IC50 at Adenosine A2 receptor of 50.2 µM.

`CCn1c(=O)[nH]c2c(cnn2-c2ccccc2)c1=N`: the pIC50 at Adenosine receptor A1 [5] is 4.70. The inhibition in series [1] worked out at 16%; in series [2], 58%. Besides, the Ratio in series [6] stood at 4.1. Besides, the “k'” value in series [3] stood at 4.2. The molecule also gave an IC50 on Adenosine A2 receptor of 81.8 µM.

As to `Cn1c(=O)[nH]c2c(cnn2-c2ccc(F)cc2)c1=N`, the inhibition in series [1] stood at 0%; in series [2], 26%. For the same molecule, the “k'” value in series [3] was determined as 4.1.

As for `Cn1c(=O)[nH]c2c(cnn2-c2ccc(Br)cc2)c1=N`, the inhibition in series [1] stood at 7%; in series [2], 34%. Moreover, the “k'” value in series [3] was found to be 18.9.

As for `Cn1c(=O)[nH]c2c(cnn2C)c1=N`, the figures for the inhibition in series [1] and in series [2] were 0% and 6%, respectively. Besides, in series [3], the “k'” value was determined as 0.1.

Consider `Cn1c(=O)[nH]c2c(cnn2-c2ccccc2Br)c1=N`, for which the inhibition in series [1] was 0%; in series [2] it was 6%. Moreover, the “k'” value in series [3] turned out to be 1.8.

For `Cn1c(=O)[nH]c2c(cnn2-c2ccc(Cl)cc2)c1=N`, the inhibition in series [1] worked out at 0%; in series [2] it was 37%. Further, the “k'” value in series [3] stood at 13.6.

Regarding `Cn1c(=O)[nH]c2c(cnn2-c2ccccc2[N+](=O)[O-])c1=N`, the inhibition came to 7% in series [1] and 5% in series [2]. For the same molecule, the “k'” value in series [3] amounted to 0.9.

On to `Cn1c(=O)[nH]c2c(cnn2-c2ccc(Cl)cc2Cl)c1=N`, for which the inhibition in series [1] turned out to be 0%; in series [2], 9%. Besides, the “k'” value in series [3] is on record as 7.1.

Regarding `Cn1c(=O)[nH]c2c(cnn2-c2cc(Cl)ccc2Cl)c1=N`, the inhibition is 3% in series [1] and 1% in series [2]. For the same molecule, the “k'” value in series [3] stood at 4.8.

Take `Cn1c(=O)[nH]c2c(cnn2-c2ccc(N)cc2)c1=N`: the inhibition in series [1] and in series [2] was 0% throughout. Further, the “k'” value in series [3] came to 0.3.

For `Cn1c(=O)[nH]c2c(cnn2-c2ccccc2Cl)c1=N`, the values for the inhibition in series [1] and in series [2] were 0% and 7%, respectively. For the same molecule, in series [3], the “k'” value worked out at 1.7.

`CCCn1c(=O)[nH]c2c(cnn2-c2cccc(Cl)c2)c1=N` showed a pIC50 on Adenosine receptor A1 [5] of 4.84. The inhibition in series [1] was found to be 35%; in series [2] it was 68%. In addition, in series [6], the Ratio came out at 3.2. Besides, in series [3], the “k'” value is recorded as more than 36.5. The molecule also returned an IC50 on Adenosine A2 receptor of 47.3 µM.

For the molecule `Cn1c(=O)[nH]c2c(cnn2-c2cccc(F)c2)c1=N`, the inhibition is 22% in series [1] and 44% in series [2]. For the same molecule, in series [3], the “k'” value stood at 5.8.

The molecule `CCn1c(=O)[nH]c2c(cnn2-c2cccc(Cl)c2)c1=N` showed a pIC50 at Adenosine receptor A1 [5] of 4.70. The inhibition in series [1] came to 24%; in series [2], 70%. In series [6], the Ratio is 1.2. In addition, in series [3], the “k'” value was 21.9. Further, on Adenosine A2 receptor, the 50% inhibitory concentration (IC50) turned out to be 23.5 µM.

Turning to `Cn1c(=O)[nH]c2c(cnn2-c2ccccc2)c1=N`, the inhibition in series [1] stood at 7%; in series [2] it was 30%. Moreover, in series [3], the “k'” value came out at 2.6.

In the case of `Cn1c(=O)[nH]c2c(cnn2-c2cc(Cl)cc(Cl)c2)c1=N`, the inhibition in series [1] stood at 0%; in series [2], 29%. For the same molecule, the “k'” value in series [3] is more than 36.5.

On to `Cn1c(=O)[nH]c2c(cnn2-c2cccc([N+](=O)[O-])c2)c1=N`, for which the inhibition in series [1] was found to be 1%; in series [2] it was 2%. In addition, the “k'” value in series [3] is more than 36.5.

Regarding `CCCCn1c(=O)[nH]c2c(cnn2-c2ccccc2)c1=N`, the pIC50 on Adenosine receptor A1 [5] is 5.02. In addition, the inhibition was 21% in series [1] and 72% in series [2]. For the same molecule, the Ratio in series [6] stood at 2.6. Further, the “k'” value in series [3] is 18.5. Moreover, the IC50 on Adenosine A2 receptor was found to be 24.8 µM.

With `CCCn1ncc2c(=N)n(C)c(=O)[nH]c21`, the inhibition is 0% in series [1] and 5% in series [2]. Besides, the “k'” value in series [3] turned out to be 0.8.
